This is an account of results in ChEMBL document CHEMBL3091336, “Analogs of the Allosteric Heat Shock Protein 70 (Hsp70) Inhibitor, MKT-077, as Anti-Cancer Agents” (ACS Med Chem Lett, 2013).

pEC50: −log10 of the molar value. The source made the active and inactive calls. The rule behind the calls is not given here.

A short description of data set [1]: Selectivity ratio of EC50 for C57BL/6 mouse MEF to EC50 for human MDA-MB-231 cells. Format: ADME. To be noted: C57BL/6, mouse and human, mouse embryonic fibroblasts (MEF) versus MDA-MB-231 cells. The procedure, abridged: (§1)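 Antiproliferative EC50 values measured by MTT assay in mouse embryonic fibroblasts and in the breast cancer line (MCF7 or MDA-MB-231), averaged over triplicate experiments, error SEM. Selectivity taken as the ratio of fibroblast EC50 to cancer-cell EC50.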

Data set [2] deals with MDA-MB-231. Kind of data set: Upregulation of Hsp70 protein expression in human MDA-MB-231 cells at 0.6 to 10 uM after 24 hrs by Western blot analysis. Format: functional, cell-based. In outline:
(§2)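 MCF7 and MDA-MB-231 cells treated for 24 h across a range of concentrations. Lysates Western blotted for p53, Akt1, Raf1, Hsp70 and Hsp90. Representative of triplicate experiments.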

Data set [3] concerns MDA-MB-231. Kind of data set: Upregulation of Hsp90 protein expression in human MDA-MB-231 cells at 0.6 to 10 uM after 24 hrs by Western blot analysis. Format: functional, cell-based. The procedure, abridged: as §2
Data set [4] concerns MCF7. Kind of data set: Cytotoxicity against human MCF7 cells assessed as growth inhibition after 72 hrs by MTT assay. In kind it is functional, cell-based. The note with it: MCF7, 72 h. The procedure, abridged: (§3)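 Antiproliferative activity measured by MTT assay. EC50 is the average of triplicate experiments, with error as SEM.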
For orientation: Tetrazolium dyes change colour on reduction, which living cells bring about.

Data set [5] can be described thus: Half life in mouse liver microsomes at 1 uM incubated for 15 mins prior to beta-NADPH addition by LC-MS/MS analysis. In kind it is ADME, Microsome. The note with it: for t1/2: microsomes, 0.25 h, 1 µM. In outline:
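Compounds at 1 μM incubated with mouse liver microsomes. Degradation followed by LC–MS and reported as half-life.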

The subject of data set [6] is MEF. Kind of data set: Cytotoxicity against C57BL/6 mouse MEF assessed as growth inhibition after 72 hrs by MTT assay. The note with it: C57BL/6, MEF. Format: cell-based. The procedure, abridged: as §3
Data set [7] relates to MDA-MB-231. Kind of data set: Inhibition of HSP70 in human MDA-MB-231 cells assessed as reduction of Raf level at 0.6 to 10 uM after 24 hrs by Western blot analysis. In kind it is cell-based. In outline: (§4)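 MCF7 or MDA-MB-231 cells treated for 24 h across a range of concentrations. Lysates probed by Western blot for the Hsp70 clients p53, Akt1 and Raf1, alongside Hsp70 and Hsp90. Blots are representative of experiments run in triplicate.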
For orientation: A western blot detects proteins with antibodies after separation by electrophoresis.

The subject of data set [8] is MCF7. Briefly: Inhibition of HSP70 in human MCF7 cells assessed as reduction of Akt1 level at 0.6 to 10 uM after 24 hrs by Western blot analysis. In kind it is cell-based. In outline: as §4
Data set [9] concerns MCF7. Briefly: Upregulation of Hsp90 protein expression in human MCF7 cells at 0.6 to 10 uM after 24 hrs by Western blot analysis. Format: functional, cell-based. In outline:
as §2

The test system of data set [10] is MDA-MB-231. Briefly: Inhibition of HSP70 in human MDA-MB-231 cells assessed as reduction of Akt1 level at 0.6 to 10 uM after 24 hrs by Western blot analysis. Format: cell-based. In outline:
as §4

Data set [11] deals with MCF7. Kind of data set: Upregulation of Hsp70 protein expression in human MCF7 cells at 0.6 to 10 uM after 24 hrs by Western blot analysis. Format: functional, cell-based. The procedure, abridged:
as §2

The test system of data set [12] is MCF7. Briefly: Inhibition of HSP70 in human MCF7 cells assessed as reduction of Raf level at 0.6 to 10 uM after 24 hrs by Western blot analysis. In kind it is cell-based. The procedure, abridged:
as §4

The subject of data set [13] is MCF7. Kind of data set: Inhibition of HSP70 in human MCF7 cells assessed as induction of […] p53 level at 5 to 10 uM after 24 hrs by Western blot analysis. In kind it is cell-based. In outline:
as §2

Data set [14] can be described thus: Selectivity ratio of EC50 for C57BL/6 mouse MEF to EC50 for human MCF-7 cells. Format: ADME, cell-based. To be noted: C57BL/6, mouse and human, mouse embryonic fibroblasts (MEF) versus MCF-7 cells; read-out: Ratio EC50. The procedure, abridged: as §1
The subject of data set [15] is MDA-MB-231. Briefly: Cytotoxicity against human MDA-MB-231 cells assessed as growth inhibition after 72 hrs by MTT assay. In kind it is functional, cell-based. The note with it: MDA-MB-231, 72 h. The procedure, abridged: as §3
In data set [16] the test system is MCF7. Kind of data set: Induction of autophagic flux in human MCF7 cells assessed as increase in p62 oligomerization at 5 to 10 uM after 24 hrs. In kind it is functional, cell-based.
Data set [17] has as its system MDA-MB-231. Kind of data set: Induction of autophagic flux in human MDA-MB-231 cells assessed as decrease in p62 monomer level at 5 to 10 uM after 24 hrs. In kind it is functional, cell-based.
The nature of data set [18]: Binding affinity to [1H-15N]-DnaK (1 to 388) nucleotide binding domain (unknown origin) at 200 uM by NMR analysis.
The test system of data set [19] is MDA-MB-231. Kind of data set: Induction of apoptosis in human MDA-MB-231 cells assessed as PARP cleavage at 10 uM after 48 hrs. Format: functional, cell-based. The procedure, abridged: (§5)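 MDA-MB-231 cells treated for 48 h. Cleavage of caspase 3 and PARP detected by Western blot. Representative of duplicate experiments.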
Data set [20] deals with MDA-MB-231. Briefly: Induction of autophagic flux in human MDA-MB-231 cells assessed as increase in p62 oligomerization at 5 to 10 uM after 24 hrs. In kind it is functional, cell-based.
The test system of data set [21] is MCF7. Briefly: Induction of autophagic flux in human MCF7 cells assessed as decrease in p62 monomer level at 5 to 10 uM after 24 hrs. Format: functional, cell-based.
In data set [22] the test system is MDA-MB-231. Kind of data set: Induction of apoptosis in human MDA-MB-231 cells assessed as caspase-3 cleavage at 10 uM after 48 hrs. In kind it is functional, cell-based. In outline: as §5
Data set [23] is described as follows: Drug metabolism in mouse liver microsomes assessed as compound life time. Format: ADME, Microsome. In outline: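 Compounds at 1 μM incubated with liver microsomes from C57BL/6 mice; disappearance of parent compound followed by LC–MS and reported as microsomal lifetime (t1/2, min).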
A general note: Liver microsomes are a subcellular fraction often used to study metabolism.

Take `CCn1c(=O)/c(=C2\Sc3cccc(F)c3N2C)s/c1=C\c1scc[n+]1Cc1ccccc1.[Cl-]`: the selectivity ratio in data set [1] was 21; in data set [14], 8. For the same compound, the result in data set [2], in [3], in data set [9] and in data set [11] was inactive. The pEC50 (as a rule, the negative decadic logarithm of the EC50, by convention in mol/L) in data set [4] is 6.00; in data set [6] it was 5.08; in [15] it was 6.40. For the same compound, in data set [5], the t1/2 result is listed as “ND(Insoluble)”. Further, the inhibition in data set [7], in data set [8], in data set [10] and in [12] was 25% in each case. Also, the inhibition (in general, the drop in the measured response relative to a control, in per cent) in data set [13] is “Active”.

As for `CCn1c(=O)/c(=C2\Sc3cc(Cl)ccc3N2C)s/c1=C\c1scc[n+]1Cc1ccccc1.[Cl-]`, the outcome in [16], in data set [17], in data set [18], in [19], in data set [20] and in data set [21] was Active. In addition, the outcome in [22] was Active. In addition, the pEC50 in data set [4] was 6.15; in [6], 4.62; in [15], 6.40. The t1/2 in data set [5] is on record as 37 min.

As to `CCn1c(=O)/c(=C2\Sc3ccccc3N2C)s/c1=C\c1cccc[n+]1CC.[Cl-]`, the pEC50 in [4] was 5.66; in data set [6], less than 4.30; in data set [15], 5.85. Also, the half-life (usually the time in which the quantity being followed falls by half) at 1 µM in [5] (liver microsomes) is less than 5 min. Moreover, the Time in data set [23] stood at 4.4 min.
